The source made the active and inactive calls. The calls are words filed in the database; no cut-off is given here.
Tests used:
[1] = target: T1, Sterol O-acyltransferase 1 (Rattus norvegicus, UniProt O70536); test: In vitro potency was determined using Acyl coenzyme A:cholesterol acyltransferase in liver microsomes from rats; design: species or system Microsome
T1 sequence (O70536 whole entry): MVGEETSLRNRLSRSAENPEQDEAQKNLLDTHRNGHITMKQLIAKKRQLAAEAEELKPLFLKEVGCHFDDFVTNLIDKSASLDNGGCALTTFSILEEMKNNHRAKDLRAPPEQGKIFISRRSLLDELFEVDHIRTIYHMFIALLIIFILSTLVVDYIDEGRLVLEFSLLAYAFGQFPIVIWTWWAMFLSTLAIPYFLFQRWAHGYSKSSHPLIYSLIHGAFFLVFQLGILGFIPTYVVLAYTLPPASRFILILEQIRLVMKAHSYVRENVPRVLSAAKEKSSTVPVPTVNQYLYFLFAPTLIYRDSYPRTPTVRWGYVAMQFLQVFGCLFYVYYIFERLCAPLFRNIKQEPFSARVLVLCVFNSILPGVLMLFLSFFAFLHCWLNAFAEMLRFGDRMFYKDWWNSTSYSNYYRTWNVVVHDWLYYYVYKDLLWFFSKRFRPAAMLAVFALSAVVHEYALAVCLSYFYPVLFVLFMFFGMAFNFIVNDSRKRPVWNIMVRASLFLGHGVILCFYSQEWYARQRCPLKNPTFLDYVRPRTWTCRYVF
Method in brief: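 Enzyme source was liver microsomes prepared from chow-fed Sprague-Dawley rats, assayed for ACAT activity by the Billheimer method. IC50 was determined.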

Cricetinae gen. sp. = test: Effects on cholesterol absorption in hamsters; format: functional, organism-based; conditions: Cricetulus griseus
Method in brief: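 Cholesterol-fed hamsters received radiolabeled cholesterol in a liquid diet together with the drug, and untreated controls were included. Animals were sacrificed 24 h later. Absorption inhibition was estimated from plasma and liver radioactivity relative to controls. Dose-response studies gave ED50, and chow-fed hamsters were also tested.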

[2] = Dose required for 50 percent inhibition of lecithin cholesterol acyl transferase in vitro in rats at 30 uM; No effect
Oryctolagus cuniculus = test: Evaluation for the plasma cholesterol lowering in rabbits at the dose 5 mg/kg; format: functional, organism-based; design: dose 5 mg/kg
Method in brief: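 Cholesterol-fed New Zealand White rabbits: diet with 0.4% cholesterol and 5% peanut oil for 4 weeks, drug given over the final 3 weeks at a single dose of 5 mg/kg. Read-out is total plasma cholesterol (mg/dL) against untreated controls, mean ± standard deviation, n = 5 per group.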

[3] = target: T2, 3-hydroxy-3-methylglutaryl-coenzyme A reductase (Rattus norvegicus) (UniProt P51639); test: Dose required for 50 percent inhibition of 3-Hydroxy-3-methylglutaryl coenzyme A reductase in vitro in rats at 100 uM; No effect
T2 sequence (whole entry): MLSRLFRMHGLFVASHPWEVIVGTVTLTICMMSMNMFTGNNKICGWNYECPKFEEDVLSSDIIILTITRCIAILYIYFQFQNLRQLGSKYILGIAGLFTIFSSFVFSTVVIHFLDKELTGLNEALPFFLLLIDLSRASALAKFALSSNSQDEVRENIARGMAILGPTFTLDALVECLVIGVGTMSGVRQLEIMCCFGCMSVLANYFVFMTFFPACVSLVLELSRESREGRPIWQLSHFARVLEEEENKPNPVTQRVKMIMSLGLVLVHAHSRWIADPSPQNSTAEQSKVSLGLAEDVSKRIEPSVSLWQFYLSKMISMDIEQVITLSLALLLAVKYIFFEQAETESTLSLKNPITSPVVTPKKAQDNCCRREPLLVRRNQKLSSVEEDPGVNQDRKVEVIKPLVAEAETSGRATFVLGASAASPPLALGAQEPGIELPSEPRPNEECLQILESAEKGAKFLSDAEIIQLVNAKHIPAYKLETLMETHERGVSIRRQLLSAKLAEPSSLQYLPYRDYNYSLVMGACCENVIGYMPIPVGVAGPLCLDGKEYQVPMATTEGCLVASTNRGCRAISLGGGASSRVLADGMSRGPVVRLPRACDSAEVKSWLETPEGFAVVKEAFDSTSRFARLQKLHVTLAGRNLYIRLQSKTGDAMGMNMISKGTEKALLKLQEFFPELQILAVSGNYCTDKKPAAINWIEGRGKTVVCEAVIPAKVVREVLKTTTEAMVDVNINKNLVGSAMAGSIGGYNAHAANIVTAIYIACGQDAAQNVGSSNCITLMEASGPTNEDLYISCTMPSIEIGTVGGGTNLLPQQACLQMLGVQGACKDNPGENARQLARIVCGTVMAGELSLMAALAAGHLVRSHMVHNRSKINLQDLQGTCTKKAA

[4] = target: T3, Sterol O-acyltransferase 1 (Rattus norvegicus) (UniProt O70536); conditions: 0.135 uM
T3 sequence (whole entry): T1 sequence (O70536 whole entry)

[5] = Dose required for 50 percent inhibition of lecithin cholesterol acyl transferase in vitro in rats at 300 uM; No effect
[6] = target: T4, Bile salt-activated lipase (Bos taurus) (UniProt P30122); test: Dose required for 50 percent inhibition of Pancreatic cholesterol esterase in vitro in rats at 300 uM; No effect
T4 sequence (whole entry): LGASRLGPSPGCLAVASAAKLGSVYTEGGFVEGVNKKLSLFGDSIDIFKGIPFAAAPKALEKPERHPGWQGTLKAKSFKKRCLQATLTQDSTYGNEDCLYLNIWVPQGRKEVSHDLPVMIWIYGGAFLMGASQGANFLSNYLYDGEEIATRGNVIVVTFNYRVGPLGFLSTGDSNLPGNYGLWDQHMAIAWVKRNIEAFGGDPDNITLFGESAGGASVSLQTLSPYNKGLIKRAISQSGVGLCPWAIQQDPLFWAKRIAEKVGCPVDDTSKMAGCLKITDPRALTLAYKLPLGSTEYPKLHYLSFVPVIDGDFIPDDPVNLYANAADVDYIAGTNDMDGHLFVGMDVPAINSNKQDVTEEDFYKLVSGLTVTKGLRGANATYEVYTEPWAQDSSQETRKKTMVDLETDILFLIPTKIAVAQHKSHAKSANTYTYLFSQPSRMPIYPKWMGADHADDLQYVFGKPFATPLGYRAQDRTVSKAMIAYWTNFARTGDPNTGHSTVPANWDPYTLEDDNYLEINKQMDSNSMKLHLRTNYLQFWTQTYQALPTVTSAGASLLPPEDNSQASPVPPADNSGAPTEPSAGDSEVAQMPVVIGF

[7] = Dose required for 50 percent inhibition of rat Pancreatic cholesterol esterase in vitro No effect at 300 uM

SMILES | IC50 [1] [µM] | Absorption (Cricetinae gen. sp.) [mg/kg] | inhibition [2] | Level (Oryctolagus cuniculus) [mg/dL] | inhibition [3] | inhibition [4] [%] | inhibition [5] | inhibition [6] | inhibition [7]
CCCCCCCC[C@@H](SCCCCCC)C(=O)Nc1c(SC)ccc2ncccc12 | 0.75 | – | – | – | – | – | – | – | –
CCCCCCCC[C@H](SCCCCCC)C(=O)Nc1c(SC)ccc2ncccc12 | 0.135 | 0.24 | inactive | 123 | inactive | 50 | – | – | –
CCCCCCCCC(SCCCCCC)C(=O)Nc1c(SC)cc(C)nc1SC (single isomer, unassigned) | 0.16 | – | – | – | – | – | – | – | –
CCCCCCCC[C@H](SCCCCCC)C(=O)Nc1c(SC)cc(C)nc1SC | 0.022 | 0.009 | – | 98 | – | – | inactive | inactive | inactive

— ChEMBL document CHEMBL1127642, “Potent, selective, and systemically-available inhibitors of acyl-coenzyme A:cholesterol acyl transferase (ACAT)” (J Med Chem, 1994)
